Data set [1] deals with Rattus norvegicus. Kind of data set: Antiinflammatory activity against carrageenan/Evans blue dye-induced pleural effusion rat model assessed as reduction in pleural fluid volume at 0.4 mmol/kg, po administered 1 hr prior challenge measured 6 hrs post challenge relative to phenylbutazone. Type of data set: functional.
The test system of data set [2] is Rattus norvegicus. In words: […] in Freund's adjuvant-induced Lewis rat arthritis model assessed as reduction of uninjected paw volume at 0.2 mmol/kg, po qd administered on day 0 to day 21 of adjuvant challenge measured on day 21 by plethysmometry relative to control. Type of data set: organism-based. Also on record: scale not given: the % may be the effect or the level left. As to conditions: in vivo. In a few lines: (§1)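 Male Lewis rats (125-150 g) given an intradermal injection of 0.05 mL of 0.65% Mycobacterium tuberculosis suspension in Freund's adjuvant into the right hind plantar surface on day 0. Negative controls received mineral oil only. Dosing once daily by gavage, groups of six, days 0-21. Injected and uninjected hind-foot volume change over days 0-21 measured plethysmographically. Value is percent reduction relative to controls.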

Data set [3] concerns Rattus norvegicus. In words: Antiinflammatory activity in Freund's adjuvant-induced Lewis rat arthritis model assessed as reduction of paw volume at 0.2 mmol/kg, po qd administered on day 0 to day 21 of adjuvant challenge measured on day 7 by plethysmometry relative to control. The arrangement: scale not given: the % may be the effect or the level left. Type of data set: functional.

In data set [4] the test system is Rattus norvegicus. Kind of data set: Antiinflammatory activity against carrageenan/Evans blue dye-induced pleural effusion rat model assessed as reduction in pleural fluid volume at 0.4 mmol/kg, po administered 1 hr prior challenge measured 6 hrs post challenge relative to control. Type of data set: functional. Also on record: scale not given: the % may be the effect or the level left. In a few lines:
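Oral dosing at 0.4 mmol/kg to groups of six rats, 1 h before intrapleural carrageenan plus Evans blue dye. Rats killed 6 h after the irritants and pleural fluid volume measured. Value is percent reduction in fluid volume relative to untreated controls.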

For data set [5], the system named is Rattus norvegicus. In words: Antiinflammatory activity in Freund's adjuvant-induced Lewis rat arthritis model assessed as reduction of paw volume at 0.2 mmol/kg, po qd administered on day 0 to day 21 of adjuvant challenge measured on day 21 by plethysmometry relative to control. It is filed as functional. Also on record: scale not given: the % may be the effect or the level left. In a few lines:
as §1

Data set [6] relates to Rattus norvegicus. In words: Antiinflammatory activity against carrageenan/Evans blue dye-induced pleural effusion rat model assessed as reduction in pleural fluid volume at 0.83 mmol/kg, po administered 1 hr prior challenge measured 6 hrs post challenge relative to control. It is filed as functional. The arrangement: scale not given: the % may be the effect or the level left.

The subject of data set [7] is Rattus norvegicus. Kind of data set: Antiinflammatory activity in Freund's adjuvant-induced Lewis rat arthritis model assessed as reduction of paw volume at 72 mg/kg, po qd administered on day 0 to day 21 of adjuvant challenge measured on day 21 by plethysmometry relative to control. Type of data set: functional. Also on record: scale not given: the % may be the effect or the level left. The procedure, abridged: as §1

The subject of data set [8] is Rattus norvegicus. In words: Antiinflammatory activity in Freund's adjuvant-induced Lewis rat arthritis model assessed as reduction of paw volume at 72 mg/kg, po qd administered on day 0 to day 21 of adjuvant challenge measured on day 7 by plethysmometry relative to control. Type of data set: functional. Also on record: scale not given: the % may be the effect or the level left.

Data set [9] concerns Rattus norvegicus. Kind of data set: […] in Freund's adjuvant-induced Lewis rat arthritis model assessed as reduction of uninjected paw volume at 72 mg/kg, po qd administered on day 0 to day 21 of adjuvant challenge measured on day 21 by plethysmometry relative to control. Type of data set: organism-based. Also on record: dose 72 mg/kg, route oral; scale not given: the % may be the effect or the level left. Conditions: in vivo. In a few lines: as §1

Consider `O=C(O)CCn1nnc(-c2ccccc2)n1`, for which, in data set [1], the “fold change (FC)” value was 0.9.
As to `O=C(O)CCn1nc(-c2ccccc2)c(-c2ccccc2)n1`, the Activity in [2] stood at 34%; in data set [3] it was 21%; in [4], 26%; in data set [5], 23%.
Turning to `Cc1cccc(-c2cnn(CCC(=O)O)n2)c1`, the Activity in data set [2] is reported as 9.6%; in data set [3] it was 13%; in [4], -1.3%; in data set [5] it was 4.5%.
Take `O=C(O)CCCn1ncc(-c2ccccc2)n1`: the Activity in data set [2] is recorded as 1.4%; in [3], -1.8%; in data set [4] it was 13%; in [5] it was 14%.
The matching figures for `O=C(O)Cn1ncc(-c2ccccc2)n1`: 45%, -17%, -5% and -9%.
In the case of `CC(=O)Nc1cccc(-c2cnn(CCC(=O)O)n2)c1`, the Activity in data set [2] was -24%; in data set [3], 8.1%; in [4], -3.2%; in data set [5] it was -0.1%.
With `CC(=O)c1nn(CCC(=O)O)nc1-c1ccccc1`, the Activity in [2] was -30%; in [3], 13%; in data set [4], 2.6%; in [5], -8%.
The matching figures for `O=C(O)CCc1nnn(-c2cccc(Br)c2)n1`: 22%, 17%, 21% and 34%.
`CC(=O)Oc1ccccc1C(=O)O` [ASPIRIN]: the Activity in [6] is on record as 29%; in data set [7], 5%; in [8] it was 37%; in [9] it was -11%.
Consider `CCCCC1C(=O)N(c2ccccc2)N(c2ccccc2)C1=O` [PHENYLBUTAZONE], for which the Activity in data set [2] amounted to 36%; in data set [3], 33%; in data set [4], 28%; in data set [5] it was 39%.
